Measurements published in paper PMC8504815 (Clinical and Translational Science, 2021).
Entries after “also recorded” stand apart in the source; their conditions may differ.

How the values were obtained:
skin prick test wheal = assay: Skin prick test; type: in vivo, human; details: MAD
Method in brief: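 MAD subjects with atopic diathesis had skin prick tests to known allergens from 7 undiluted allergens (pollens, house dust mite, cat and horse dander). Tests were done at day −1, day 1 predose/2/8 h, day 2 predose and day 12 predose/8/24/96 h. Wheal diameter was the mean of the longest and perpendicular diameters. The predose average (day −1 and day 1) was compared with the average of all 7 postdose tests.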

[1] = Blood pharmacokinetics, multiple ascending dose; type: in vivo, human; details: for CLss/F: apparent total body clearance from blood at steady state; for CLss/F / AUC(0-t) / Cmax: mean (SD); for half-life: terminal half-life; for half-life / Tmax: median (minimum-maximum)
Method in brief: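 Fasted healthy subjects with asymptomatic atopic diathesis were randomized 3:1 to oral drug or placebo, q.d. or b.i.d., through day 12. Blood was sampled predose and to 24 h on day 1 (b.i.d. to 12 h), then at trough and 2 h postdose. Urine was also collected. Assay was LC-MS/MS. Log Cmax/AUC was regressed on log dose (slope, 90% CI).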

Food effect = type: in vivo, human; details: for MRT: mean (SD)
basophils [2] = assay: Basophil activation; type: in vivo, human; details: for trough inhibition of CD203c: day 12; for inhibition of CD203c+ basophils, peak: 8 h on day 1
Method in brief: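 Heparinized whole blood was drawn at set timepoints from MAD subjects (healthy, asymptomatic atopic diathesis; oral q.d. or b.i.d.). It was stimulated ex vivo with anti-IgE for 25 minutes at 37°C/5% CO₂. CD63+ and CD203c+ basophils were counted as a percentage by flow cytometry and expressed as % inhibition versus baseline. Subjects with baseline CD63+ stimulation below 10% were excluded.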

Safety and tolerability = type: in vivo, human; details: for dose-limiting toxicity: up to highest dose tested
[3] = Blood pharmacokinetics, single ascending dose; type: in vivo, human
Method in brief: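 Ten cohorts of 8 healthy adults aged 18–65 were randomized 3:1 to one fasted oral dose (0.5–600 mg) or placebo, double-blind. Blood was taken predose and at protocol timepoints up to day 8, and drug was measured by validated LC-MS/MS. Dose proportionality used regression of log Cmax and AUC on log dose, giving the slope with 90% CI.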

[4] = statement in discussion, no value or reference printed; cited from earlier work
BTK = BTK (Homo sapiens, UniProt Q06187); assay: BTK occupancy in blood; type: in vivo
basophils [5] = details: doses >=200 mg; not sustained beyond; cited from earlier work
[6] = human, whole blood, oral, 100 mg, MAD 100 mg b.i.d., Day 1
[7] = human, whole blood, oral, 100 mg, MAD 100 mg b.i.d., Day 12
[8] = human, whole blood, oral, 200 mg, MAD 200 mg b.i.d., Day 12
[9] = human, whole blood, oral, 600 mg, MAD 600 mg q.d., Day 1

BTK, sequence (Q06187 whole entry): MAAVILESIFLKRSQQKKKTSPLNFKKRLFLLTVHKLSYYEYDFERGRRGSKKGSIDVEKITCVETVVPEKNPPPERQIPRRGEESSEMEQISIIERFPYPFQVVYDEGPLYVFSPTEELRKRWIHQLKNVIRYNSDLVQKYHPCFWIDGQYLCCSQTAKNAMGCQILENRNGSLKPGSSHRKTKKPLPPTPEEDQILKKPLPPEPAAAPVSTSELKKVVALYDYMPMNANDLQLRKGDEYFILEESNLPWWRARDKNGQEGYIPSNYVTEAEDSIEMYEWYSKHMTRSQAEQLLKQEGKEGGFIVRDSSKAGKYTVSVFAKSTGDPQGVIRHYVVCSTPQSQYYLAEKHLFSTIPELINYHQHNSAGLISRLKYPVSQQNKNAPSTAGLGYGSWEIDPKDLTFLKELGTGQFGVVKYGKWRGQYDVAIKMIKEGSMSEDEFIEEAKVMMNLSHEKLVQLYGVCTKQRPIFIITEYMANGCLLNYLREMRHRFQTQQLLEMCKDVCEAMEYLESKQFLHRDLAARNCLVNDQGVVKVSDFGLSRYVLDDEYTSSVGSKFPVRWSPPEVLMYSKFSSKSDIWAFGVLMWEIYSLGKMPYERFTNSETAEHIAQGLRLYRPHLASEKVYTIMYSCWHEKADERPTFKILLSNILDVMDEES

## C=CC(=O)N(C)CCOc1c(N)ncnc1-c1cc(F)cc(NC(=O)c2ccc(C3CC3)cc2F)c1C [Remibrutinib]
Skin prick test wheal; day 12 predose, >=100 mg q.d.
  skin prick test (SPT) inhibition: Near complete
Skin prick test wheal; doses >=100 mg q.d., across all tests, subjects with atopic diathesis
  average decrease in wheal size (SPT): ~ 3 mm
[1]; MAD 100 mg b.i.d., Day 12
  CLss/F: 255 (153) L/h
[1]; MAD 100 mg q.d., Day 12
  CLss/F: 198 (88.7) L/h
[1]; MAD 200 mg b.i.d., Day 12
  CLss/F: 267 (126) L/h
[1]; MAD 400 mg q.d., Day 12
  CLss/F: 366 (150) L/h
[1]; MAD 600 mg q.d., Day 12
  CLss/F: 521 (131) L/h
[1]; MAD cohorts
  dose proportional increases of Cmax and AUC over the full dose range: not observed
  time to steady-state: third day of dosing
[1]; across doses in all MAD cohorts, urine
  direct renal excretion, contribution to total apparent blood clearance: ~ 1%
[1]; human, whole blood, oral, 100 mg, AUC0–12 h, MAD 100 mg b.i.d., Day 12
  AUC(0-t): 496 ng·h/mL
[1]; human, whole blood, oral, 100 mg, AUC0–24 h, MAD 100 mg q.d., Day 12
  AUC(0-t): 485 ng·h/mL
[1]; human, whole blood, oral, 100 mg, AUClast, MAD 100 mg b.i.d., Day 12
  AUC(0-t): 518 ng·h/mL
[1]; [6]
  Cmax: 180 ng/mL
  Tmax: 1.5 h
[1]; [7]
  Cmax: 306 ng/mL
  Tmax: 0.775 h
[1]; human, whole blood, oral, 100 mg, T1/2, MAD 100 mg b.i.d., Day 12
  half-life: 2.84 h
[1]; human, whole blood, oral, 200 mg, AUC0–12 h, MAD 200 mg b.i.d., Day 1
  AUC(0-t): 464 ng·h/mL
[1]; human, whole blood, oral, 200 mg, AUC0–12 h, MAD 200 mg b.i.d., Day 12
  AUC(0-t): 890 ng·h/mL
[1]; human, whole blood, oral, 200 mg, AUClast, MAD 200 mg b.i.d., Day 1
  AUC(0-t): 464 ng·h/mL
[1]; human, whole blood, oral, 200 mg, MAD 200 mg b.i.d., Day 1
  Cmax: 236 ng/mL
[1]; [8]
  Cmax: 347 ng/mL
  Tmax: 0.992 h
[1]; human, whole blood, oral, 200 mg, T1/2, MAD 200 mg b.i.d., Day 12
  half-life: 12.4 h
[1]; human, whole blood, oral, 400 mg, AUC0–24 h, MAD 400 mg q.d., Day 1
  AUC(0-t): 977 ng·h/mL
[1]; human, whole blood, oral, 600 mg, AUC0–24 h, MAD 600 mg q.d., Day 1
  AUC(0-t): 1080 ng·h/mL
[1]; human, whole blood, oral, 600 mg, AUC0–24 h, MAD 600 mg q.d., Day 12
  AUC(0-t): 1230 ng·h/mL
[1]; [9]
  Cmax: 550 ng/mL
  Tmax: 0.75 h
[1]; human, whole blood, oral, mean residence time (MRT), multiple doses (q.d. and b.i.d.), overall statement
  MRT: < 3 h
[1]; multiple doses (q.d. and b.i.d.), overall statement
  mean residence time (MRT): ~ 3 h
[1]; overall statement in discussion
  number of doses to steady state: less than 5 doses
[1]; q.d. and b.i.d. dosing
  accumulation with multiple doses: no pronounced accumulation; also recorded: no marked accumulation
Food effect; 60 mg single dose, standardized high-fat breakfast
  Delay of median Tmax, fed vs fasted: ~ 2 h
Food effect; 60 mg single dose, 90% CI 0.638-1.01
  Cmax geometric mean ratio (fed vs fasted): 0.801
Food effect; 60 mg single dose, 90% CI 1.14-1.47
  AUClast geometric mean ratio (fed vs fasted): 1.30
Food effect; 60 mg, fed vs fasted
  effect of food intake on exposure: no clinically relevant effect
Food effect; human, whole blood, oral, 60 mg, 60 mg single dose, Fasted
  MRT: 2.29 ± 0.72 h
Food effect; human, whole blood, oral, 60 mg, 60 mg single dose, Fed
  MRT: 4.17 ± 1.2 h
Food effect; human, whole blood, oral, 60 mg, Tmax, 60 mg single dose, Fed, median (min-max)
  Tmax: 2.78 h
Basophils [2]; MAD 10 mg q.d., last day of dosing
  trough level inhibition of CD63: 80%
Basophils [2]; MAD 100 mg b.i.d.
  trough inhibition of CD203c: 63%
Basophils [2]; MAD 200 mg b.i.d.
  inhibition of CD203c+ basophils, peak: 81.8%
  trough inhibition of CD203c: 67%
Basophils [2]; MAD 400 mg q.d.
  inhibition of CD203c+ basophils, peak: 84%
Basophils [2]; MAD daily dose >=50 mg, day 1-12 incl. day 12 predose
  inhibition of blood basophil activation (CD63 expression): Near complete; also recorded: Full inhibition
Basophils [2]; SAD 60 mg, after 24 h
  basophil inhibition (CD63 expression): ~90%
Basophils [2]; SAD 200 mg cohort, at 8 h
  inhibition of CD203c basophil activation marker: up to 79.4%
Basophils [2]; SAD, doses >=100 mg
  basophil inhibition (CD63 expression): almost complete inhibition
Safety and tolerability; 100 mg MAD cohort, after trauma / vessel puncture, resolved spontaneously
  hematomas: two hematomas
Safety and tolerability; 600 mg MAD group, both had history of repeated epistaxis
  self-limiting epistaxis: Two subjects
Safety and tolerability; FE cohort, 2/12
  headache (most common AE): 16.7%
Safety and tolerability; FE cohort, 7 of 12 subjects
  Subjects with at least 1 AE: 58.3%
Safety and tolerability; FE cohort, fasted condition
  incidence of AEs: 16.7%
Safety and tolerability; FE cohort, fed condition
  incidence of AEs: 50%
Safety and tolerability; Food effect cohort, N = 12
  AE severity: Mild: 7 (58.3) n (%)
  AE severity: Moderate: 1 (8.3) n (%)
  Headache: 2 (16.7) n (%)
  Nasopharyngitis: 1 (8.3) n (%)
  Study drug-related AEs: 3 (25.0) n (%)
  Subjects with at least 1 AE: 7 (58.3) n (%)
Safety and tolerability; MAD cohorts, 5/48
  subjects with AEs suspected to be related to the study drug: 10.4%
Safety and tolerability; MAD cohorts, 24 subjects on remibrutinib
  incidence of AEs (subjects with at least 1 AE): 50.0%
Safety and tolerability; MAD cohorts, all doses, N = 48
  AE severity: Mild: 22 (45.8) n (%)
  AE severity: Moderate: 5 (10.4) n (%)
  AE severity: Severe: 1 (2.1) n (%)
  Headache: 5 (10.4) n (%)
  Nasopharyngitis: 3 (6.3) n (%)
  Study drug-related AEs: 5 (10.4) n (%)
  Subjects with at least 1 AE: 24 (50.0) n (%)
  Toothache: 1 (2.1) n (%)
Safety and tolerability; SAD 100 and 200 mg cohorts
  AEs reported: No AEs
Safety and tolerability; SAD cohorts, 17 subjects on remibrutinib
  Subjects with at least 1 AE: 28.3%
Safety and tolerability; SAD cohorts, all doses, N = 60
  AE severity: Mild: 16 (26.7) n (%)
  AE severity: Moderate: 1 (1.7) n (%)
  Headache: 6 (10.0) n (%)
  Nasopharyngitis: 4 (6.7) n (%)
  Study drug-related AEs: 7 (11.7) n (%)
  Subjects with at least 1 AE: 17 (28.3) n (%)
Safety and tolerability; SAD cohorts, all on remibrutinib, of 80 subjects
  subjects with AEs suspected to be related to the study drug: 7 subjects
Safety and tolerability; all cohorts
  changes in hematology, biochemistry, urinalysis parameters (vital signs, ECG): No clinically significant changes
Safety and tolerability; all doses
  dose-limiting toxicity: without any dose‐limiting toxicity
Safety and tolerability; all doses, listed as remibrutinib
  dose-limiting toxicity: No dose‐limiting toxicity
Safety and tolerability; all evaluated doses, up to 600 mg oral
  tolerability: well‐tolerated
Safety and tolerability; any cohort, overall summary
  SAEs or deaths: No SAEs or deaths
Safety and tolerability; any dose, bruising log and coagulation testing
  risk of bleeding: no increased risk of bleeding
[3]; SAD cohorts
  dose proportionality of Cmax, AUCinf, AUClast over the full dose range: not demonstrated
[3]; human, whole blood, oral
  half-life: 1 to 2 h
[3]; human, whole blood, po
  Tmax: 0.5 to 1.25 h
[4]
  solubility: low solubility
BTK; MAD, doses >=50 mg, over the measured dosing period, complete = >95%
  BTK occupancy in blood: maintained complete BTK occupancy
BTK; SAD, lowest dose of 0.5 mg
  BTK occupancy in blood: no BTK occupancy
BTK; single dose
  lowest dose showing both complete BTK occupancy and almost complete basophil inhibition: 30 mg

## C[C@H]1CN(C2COC2)CCN1c1ccc(Nc2cc(-c3ccnc(N4CCn5c(cc6c5CC(C)(C)C6)C4=O)c3CO)cn(C)c2=O)nc1 [fenebrutinib]
Basophils [5]
  duration of more than 90% CD63 inhibition: ≤ 8 h
